Assay results taken from ChEMBL document CHEMBL4043142, “Discovery of new leads against Mycobacterium tuberculosis using scaffold hopping and shape based similarity” (Bioorg Med Chem, 2017).
Converted amounts (≈) assume the structure as drawn.

Experiments:
[1] = system: Mycobacterium tuberculosis; experiment: Antitubercular activity against Mycobacterium tuberculosis H37Rv ATCC 25618 after 6 days by resazurin dye based assay; assay type: functional; conditions: H37Rv ATCC 25618, 144 h
[2] = system: Vero; experiment: Cytotoxicity against African green monkey Vero cells after 72 hrs by MTT assay; assay type: cell-based; conditions: Chlorocebus sabaeus
[3] = system: HepG2; experiment: Cytotoxicity against human HepG2 cells after 48 hrs by CellTiter-Glo assay; assay type: cell-based; conditions: HepG2, 48 h
[4] = Half life in mouse microsomes; assay type: ADME, Microsome
[5] = Protection index, ratio of IC50 for HepG2 cells to MIC for Mycobacterium tuberculosis H37Rv
[6] = Protection index, ratio of IC50 for African green monkey Vero cells to MIC for Mycobacterium tuberculosis H37Rv
[7] = system: Mycobacterium tuberculosis; experiment: Antitubercular activity against Mycobacterium tuberculosis H37Rv after 5 days by microplate alamar blue assay; assay type: functional; conditions: 120 h
[8] = system: Staphylococcus aureus; experiment: Antimicrobial activity against gram-positive Staphylococcus aureus ATCC 43300 at 32 ug/ml after 18 hrs; assay type: functional; conditions: ATCC 43300, 18 h
Procedure, shortened: (§1)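 Whole-cell growth inhibition screen at a single final concentration of 32 µg/mL, in duplicate on different plates, with 0.3% DMSO final. Bacteria grown overnight in cation-adjusted Mueller Hinton broth at 37°C, diluted 40-fold, and grown 1.5-3 h to mid-log. Wells seeded at 5×10^5 CFU/mL and incubated 18 h at 37°C without shaking. OD600 read; percent inhibition calculated against media-only and untreated-bacteria controls on the same plate. Colistin (Gram-negative) and vancomycin (Gram-positive) were the standards.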

[9] = system: Pseudomonas aeruginosa; experiment: Antimicrobial activity against gram-negative Pseudomonas aeruginosa ATCC 27853 at 32 ug/ml after 18 hrs; assay type: functional; conditions: ATCC 27853, 18 h; procedure, shortened: as §1
[10] = system: Candida albicans; experiment: Antifungal activity against Candida albicans ATCC 90028 at 32 ug/ml after 24 hrs; assay type: functional; conditions: ATCC 90028, 24 h
[11] = system: Mycobacterium tuberculosis; experiment: Antitubercular activity against Mycobacterium tuberculosis H37Rv at 50 ug/ml after 5 days by microplate alamar blue assay relative to control; assay type: functional; conditions: 120 h
Procedure, shortened: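 M. tuberculosis H37Rv tested by microplate alamar blue assay, reading the resazurin-to-resorufin colour change, at an initial 50 µg/ml. Rifampicin and isoniazid were the standards.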

[12] = system: Mycobacterium tuberculosis; experiment: Antitubercular activity against clinical isolates of Mycobacterium tuberculosis by broth microdilution assay; assay type: functional
[13] = system: Klebsiella pneumoniae; experiment: Antimicrobial activity against gram-negative Klebsiella pneumoniae ATCC 700603 at 32 ug/ml after 18 hrs; assay type: functional; conditions: ATCC 700603, 18 h; procedure, shortened: as §1
[14] = system: Acinetobacter baumannii; experiment: Antimicrobial activity against gram-negative Acinetobacter baumannii ATCC 19606 at 32 ug/ml after 18 hrs; assay type: functional; conditions: ATCC 19606 = CIP 70.34 = JCM 6841, 18 h; procedure, shortened: as §1
[15] = system: Cryptococcus neoformans; experiment: Antifungal activity against Cryptococcus neoformans var. grubii ATCC 208821 at 32 ug/ml after 24 hrs; assay type: functional; conditions: ATCC 208821, 24 h
Procedure, shortened: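 Single-concentration antifungal screen at a final 32 µg/mL, n=2 on different plates. Fungi grown 3 days on YPD agar at 30°C; suspension of 1-5×10^6 cells/mL made from five colonies, then diluted in YNB broth. Incubated 35°C for 24 h without shaking. C. albicans read at OD530. C. neoformans read as OD600-570 after resazurin (0.001% final) and a further 2 h at 35°C. Inhibition calculated against on-plate controls; fluconazole was the standard.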

[16] = system: HepG2; experiment: Cytotoxicity against human HepG2 cells after 24 hrs by MTT assay; assay type: cell-based; conditions: HepG2, 24 h
Procedure, shortened: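 HepG2 cells seeded at 25,000-50,000 per well and allowed to adhere about 24 h at 37°C in 5% CO2. Serial dilutions (300, 100, 50, 10, 1, 0.1 µM) added in triplicate and incubated 24 h. MTT added to 10% of the total volume for 2-4 h in the dark. Formazan dissolved in 100% DMSO, absorbance read at 570 nm, and IC50 calculated.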

[17] = Cytotoxicity against African green monkey Vero cells after 72 hrs by sulforhodamine B assay; assay type: cell-based; conditions: chlorocebus sabaeus
[18] = Drug metabolism in rat liver microsomes after 60 mins; assay type: ADME, microsome; conditions: read-out: Drug metabolism
Procedure, shortened: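 Rat liver microsomes incubated with compound for 60 min. Stability followed as the peak area ratio of compound to internal standard. p-Nitrophenol conversion to p-nitrocatechol served as the positive control.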

[19] = system: Liver; experiment: Drug level in rat liver microsomes treated with p-nitrophenol after 60 mins; assay type: ADME, microsome; conditions: 1 h
Procedure, shortened: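 p-Nitrophenol incubated 60 min with rat liver microsomes as the positive control; its conversion to p-nitrocatechol was measured.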

SMILES	MIC95 [7] [µg/mL]	inhibition at 32 µg/mL [8] [%]	inhibition at 32 µg/mL [9] [%]	inhibition at 32 µg/mL [10] [%]	inhibition at 50 µg/mL [11] [%]	also measured
COc1ccc(-c2cc(CN3CCSCC3)c(C)n2-c2ccc(F)cc2)cc1	–	–	–	–	–	MIC [1]: 0.2 µM (≈ 0.0793 µg/mL); IC50 [2]: > 302 µM; IC50 [3]: > 2420 µM; half-life [4]: < 5 min; Ratio [5]: 127.5 - 1937.5; Ratio [6]: 127.5 - 1937.5
CSc1ccc(-c2cc(CN3CCSCC3)c(C)n2-c2ccc(F)cc2)cc1	–	–	–	–	–	MIC [1]: 0.16 µM (≈ 0.066 µg/mL); IC50 [2]: 15.2 µM; IC50 [3]: 5.9 µM; half-life [4]: 10 min; Ratio [5]: 127.5 - 1937.5; Ratio [6]: 127.5 - 1937.5
Cc1ccn2c(CN3CCOCC3)c(-c3ccccc3)nc2c1	40 (≈ 130 µM)	15.8 to 23.5	10.6 to 15.2	0.89 to 1.68	95	–
Cc1c(CN2CCN(C)CC2)cc(-c2ccc(Cl)cc2)n1-c1ccc(Cl)cc1	–	–	–	–	–	MIC [1]: 5 µM (≈ 2.07 µg/mL); IC50 [3]: 7.8 µM; half-life [4]: > 30 min; Ratio [5]: 127.5 - 1937.5; Ratio [6]: 127.5 - 1937.5; MIC [12]: 1.5 µg/mL (≈ 3.62 µM)
Cc1ccc(-c2cc(CN3CCSCC3)c(C)n2-c2ccc(F)cc2)cc1	–	–	–	–	–	MIC [1]: 0.16 µM (≈ 0.0609 µg/mL); IC50 [2]: 179 µM; IC50 [3]: 24 µM; half-life [4]: 8.2 min; Ratio [5]: 127.5 - 1937.5; Ratio [6]: 127.5 - 1937.5
COc1ccc(-c2nc3ccccc3n2-c2ccc(Cl)cc2)c(OC)c1	48.3 (≈ 132 µM)	10.9 to 14.2	–	2.68 to 3.53	95	inhibition at 32 µg/mL [13]: 3.25 to 9.39%
Fc1ccc(-c2nc3ccccn3c2CN2CCOCC2)cc1	22.2 (≈ 71.3 µM)	22.3 to 30.3	11 to 14.3	0.63 to 5.39	95	–
COc1ccc(-c2nc3ccccc3n2-c2ccccc2)cc1O	8 (≈ 25.3 µM)	7.7 to 15.5	1.32 to 7.73	6.64 to 11.3	95	–
Cc1c(CN2CCOCC2)cc(-c2ccc(C(C)C)cc2)n1-c1ccc(F)cc1	–	–	–	–	–	MIC [1]: 0.12 µM (≈ 0.0471 µg/mL); IC50 [2]: 50.1 µM; IC50 [3]: 15.3 µM; half-life [4]: > 30 min
Cc1ccn2c(CN3CCCCC3)c(-c3ccccc3)nc2c1	33.7 (≈ 110 µM)	–	–	–	95	–
COc1ccc(-c2nc3ccccc3n2-c2ccc(C(C)C)cc2)cc1	> 50	6.25 to 12.4	6.29 to 15.7	13.1 to 14.2	68	inhibition at 32 µg/mL [14]: 23.8 to 36.1%; inhibition at 32 µg/mL [15]: 7.06 to 11%
COc1ccc(-c2nc3ccccc3n2-c2cc(C)ccc2C)cc1	> 50	9.57 to 10	5.72 to 19.7	1.69 to 4.32	80	inhibition at 32 µg/mL [14]: 3.5 to 38.8%
c1ccc(-c2nc3ccccn3c2CN2CCCCC2)cc1	> 50	14.8 to 19.4	11.4 to 17.7	2.41 to 3.93	95	inhibition at 32 µg/mL [14]: 1.56 to 10.4%
COc1ccc(-c2nc3ccccc3n2-c2ccc(F)cc2)cc1	> 50	11.6 to 12.7	5.18 to 12.8	1.62 to 1.69	6	–
c1ccc(-c2nc3ccccn3c2CN2CCOCC2)cc1	> 50	26.1 to 28.6	9.04 to 16.5	0.3 to 6.38	95	inhibition at 32 µg/mL [13]: 2.52 to 13.8%; inhibition at 32 µg/mL [15]: 2.71 to 3.04%
Cc1ccn2c(CN3CCOCC3)c(-c3ccc(F)cc3)nc2c1	23.9 (≈ 73.5 µM)	20.1 to 21.8	9.71 to 27	2.74 to 7.44	95	–
COc1ccc(-c2nc3ccccc3n2-c2cccc(Cl)c2)cc1	> 50	14.1 to 16	7.07 to 24.5	4.66 to 7.76	0	–
Cc1ccc2nc(-c3ccc(F)cc3)c(CN3CCOCC3)n2c1	17 (≈ 52.2 µM)	25.1 to 26.2	–	3.4 to 6.17	95	–
COc1ccc(-c2nc3ccccc3n2-c2ccc(Cl)cc2)cc1OC	20.3 (≈ 55.6 µM)	1.03 to 9.81	–	7.63 to 8.23	95	inhibition at 32 µg/mL [14]: 39.9 to 42.6%; inhibition at 32 µg/mL [15]: 0.95 to 4.02%; IC50 [16]: 49.9 µM; GI50 at 72 h [17]: 8.2 µM; metabolised at 1 h [18]: 5%
Oc1ccc(-c2nc(-c3ccccc3)cn2-c2ccccc2)cc1	17.8 (≈ 57 µM)	–	–	–	95	–
COc1ccc(-c2nc3ccccc3n2-c2ccc(Br)cc2)cc1	> 50	12.3 to 15	–	9.75 to 11.7	92	inhibition at 32 µg/mL [14]: 1.56 to 58.1%; IC50 [16]: 113 µM; GI50 at 72 h [17]: 5 µM; metabolised at 1 h [18]: 2%
COc1ccc(-c2nc3ccccc3n2-c2ccc(Cl)cc2)cc1	2.3 (≈ 6.87 µM)	–	1.34 to 9.75	12.2 to 12.9	95	IC50 [16]: 203 µM; GI50 at 72 h [17]: 29 µM; metabolised at 1 h [18]: 0%
COc1ccc(-c2nc3ccccc3n2-c2cccc(OC)c2)cc1	> 50	7.42 to 20.4	9.8 to 11.2	5.26 to 8.76	14	inhibition at 32 µg/mL [14]: 19.7 to 59.9%
COc1ccc(-c2nc(-c3ccccc3)cn2-c2ccccc2)cc1	20.3 (≈ 62.2 µM)	3.07 to 13.3	2.98 to 16.6	17.5 to 26.4	95	inhibition at 32 µg/mL [14]: 23.1 to 34.8%
COc1cccc(-c2nc3ccccc3n2-c2ccc(Cl)cc2)c1	> 50	–	2.25 to 13	4.73 to 28.1	67	inhibition at 32 µg/mL [14]: 49.4 to 50.8%; inhibition at 32 µg/mL [15]: 6.16 to 19.6%
O=[N+]([O-])c1ccc(O)c(O)c1 [4-Nitrocatechol]	–	–	–	–	–	Drug metabolism [19]: Metabolite_Detected
NNC(=O)c1ccncc1 [ISONIAZID]	0.06 to 0.11 (≈ 0.438 to 0.802 µM)	–	–	–	95	–
CO[C@H]1/C=C/O[C@@]2(C)Oc3c(C)c(O)c4c(O)c(c(/C=N/N5CCN(C)CC5)c(O)c4c3C2=O)NC(=O)/C(C)=C\C=C\[C@H](C)[C@H](O)[C@@H](C)[C@@H](O)[C@@H](C)[C@H](OC(C)=O)[C@@H]1C [RIFAMPIN]	0.03 to 0.5 (≈ 0.0365 to 0.608 µM)	–	–	–	95	–
